Compound activity: PubChem, The Scripps Research Institute Molecular Screening Center
Rows were chosen to be rich in hits. Some 2.4% of all compounds tested hit in one or more screens of this group.
NPY-Y2 antag: NPY-Y2 (human) receptor antagonism; P49146; NPY-Y2 expressing cells, antagonist mode; inhibition, % at 2.7 µM; 140,000 tested, 0.99% active; AID 793; in the data active = inhibition above about 17%;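 also: 0% = vehicle with agonist challenge and 100% = reference antagonist with challenge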
Target sequence (P49146 whole entry, looked up): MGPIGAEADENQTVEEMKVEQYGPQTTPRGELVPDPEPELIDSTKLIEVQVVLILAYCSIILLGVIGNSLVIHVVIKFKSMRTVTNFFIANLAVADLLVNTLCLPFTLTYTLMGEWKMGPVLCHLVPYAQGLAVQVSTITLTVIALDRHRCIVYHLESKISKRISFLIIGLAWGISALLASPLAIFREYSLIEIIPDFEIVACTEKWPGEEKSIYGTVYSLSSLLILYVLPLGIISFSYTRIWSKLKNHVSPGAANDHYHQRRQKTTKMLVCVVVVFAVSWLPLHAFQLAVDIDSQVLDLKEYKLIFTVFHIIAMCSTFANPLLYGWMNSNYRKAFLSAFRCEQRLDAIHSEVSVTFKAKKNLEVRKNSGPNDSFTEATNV
NPY1 pot ag: human NPY-Y1 potentiation or agonism, primary screen. AID 1304. 220,000 tested, 0.37% active. P25929. NPY-Y1 expressing cells, potentiator/agonist activation. activation, % at 3.6 µM; in the data active = activation above about 33%, passing the limit was not always enough;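 also: cells stimulated with NPY at EC10 then isoproterenol at EC100; 0% = low agonist plus stimulus and 100% = saturating agonist plus stimulus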
Target sequence (P25929 whole entry, looked up): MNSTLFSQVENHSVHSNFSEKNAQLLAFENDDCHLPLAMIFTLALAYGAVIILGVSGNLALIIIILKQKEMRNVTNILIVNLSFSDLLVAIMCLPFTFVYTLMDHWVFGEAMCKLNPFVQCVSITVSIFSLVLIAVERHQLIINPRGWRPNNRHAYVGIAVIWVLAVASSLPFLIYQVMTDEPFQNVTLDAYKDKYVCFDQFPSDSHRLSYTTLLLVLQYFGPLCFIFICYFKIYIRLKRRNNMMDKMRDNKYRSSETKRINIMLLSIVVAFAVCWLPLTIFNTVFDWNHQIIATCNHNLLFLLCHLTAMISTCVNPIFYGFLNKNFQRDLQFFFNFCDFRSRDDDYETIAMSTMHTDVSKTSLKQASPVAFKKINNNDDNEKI
S1P4 antag: antagonists of human S1P4 receptor; O95977; S1P4-expressing cells, antagonist mode, reporter read-out; inhibition, % at 4.98 µM; 220,000 tested, 0.26% active; in the data active = inhibition above about 29%;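 also: 0% = wells stimulated with agonist and 100% = vehicle wells without agonist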
S1P4 agonist: activates the human S1P4 receptor. activation, % at 4.98 µM. 220,000 tested, 0.35% active. S1P4-expressing cell line, agonist reporter assay; in the data active = activation above about 11%;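 also: 0% = DMSO vehicle and 100% = reference agonist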
NPY Y1 blocker: NPY-Y1 (human) receptor antagonism | P25929 | HEK293-CNG Y1 cells, membrane potential fluorescence; NPY at EC95, then isoproterenol | inhibition, % at 3.6 µM | 200,000 tested, 1% active | AID 1040;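 active = inhibition above the campaign mean inhibition of all tested compounds plus 3 SD, cut at about 20% in these data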;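 also: 0% = DMSO wells given NPY plus isoproterenol and 100% = isoproterenol alone without NPY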
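System: HEK293 cells with Y1 receptor plus CNG channel / Probe or stimulus: NPY 25 nM then isoproterenol 1 µM plus Ro 20-1724 25 µM / Compound: one concentration, 3.6 µM, in 0.4% DMSO / Schedule: compound incubation 1 h at room temperature, readout 45 min post-stimulation / Measured by: membrane potential fluorescence / Read-out: % inhibition of NPY effect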
NPY-Y2 PAM-ag: potentiates or activates human NPY-Y2 receptor. P49146. cells expressing NPY-Y2, potentiator/agonist read-out. activation, % at 3.6 µM. 220,000 tested, 0.45% active. AID 1359; in the data active = activation above about 27%;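 also: cells stimulated with NPY near EC25 plus isoproterenol at EC100; 0% = vehicle plus submaximal agonist and 100% = vehicle plus saturating agonist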
NPY-Y2 confirm: human NPY-Y2 potentiation or agonism, confirmation | shares compounds with NPY-Y2 PAM-ag | cell-based NPY-Y2 potentiator/agonist assay | activation, % at 3.6 µM | 450 tested, 20% active | AID 1539; in the data active = activation above about 33%
NPY-Y1 potentiator: counter-screen for NPY-Y2 potentiators or agonists: NPY-Y1 potentiators or agonists | shares compounds with NPY-Y2 PAM-ag | Y1 HEK293-CNG cells, membrane potential fluorescence | activation, % at 3.6 µM | 450 tested, 20% active; in the data active = activation above about 45%;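 also: cells stimulated with submaximal NPY then isoproterenol with phosphodiesterase inhibitor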
NPY-Y1 agonist 2: counter-screen for NPY-Y2 potentiators: agonists of human NPY-Y1. HEK293 Y1-CNGC, membrane potential fluorescence, agonism. 450 tested, 37% active. activation, % at 3.6 µM. AID 1702. shares compounds with NPY-Y2 PAM-ag;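 active = activation above the mean of DMSO-only control wells plus 3 SD, cut at about 18% in these data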;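 also: cells stimulated with 1 µM isoproterenol plus the PDE inhibitor Ro 20-1724; 0% = isoproterenol with DMSO and no NPY and 100% = 40 nM NPY; Y1 agonists lower the membrane potential dye signal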
CNGC inhibitor: blocks CNG channel activity, counter-screen for NPY-Y2 potentiators; 450 tested, 32% active; AID 1703; shares compounds with NPY-Y2 PAM-ag; inhibition, % at 3.6 µM; HEK293-CNG parental, isoproterenol cAMP, membrane potential fluorescence;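 active = inhibition above the control-well mean plus 3 SD of those wells, cut at about 22% in these data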;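 also: 0% = DMSO with isoproterenol and 100% = DMSO without isoproterenol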
NPY-Y2 ag 2: counter-screen for NPY-Y2 potentiators: agonists of human NPY-Y2. activation, % at 3.6 µM. AID 1710. 450 tested, 56% active. HEK293 Y2/CNGC cells, membrane potential fluorescence, agonist mode. shares compounds with NPY-Y2 PAM-ag;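 active = activation above the mean of solvent-only control wells plus 3 SD, cut at about 10% in these data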;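 also: cells stimulated by isoproterenol with no NPY added so direct agonism is tested; 0% = DMSO with isoproterenol alone and 100% = NPY at EC100 plus isoproterenol; agonism lowers probe fluorescence through less cAMP and CNG channel opening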
S1P4 ag conf: confirmation of human S1P4 receptor agonists. shares compounds with S1P4 agonist. S1P4 agonist cell-based reporter assay. activation, % at 4.98 µM. 740 tested, 7% active; in the data active = activation above about 12%;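 also: 0% = vehicle and 100% = full reference agonist response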
S1P1 agonist: human S1P1 agonism as S1P4 agonist counter-screen | shares compounds with S1P4 agonist | S1P1 agonist cell-based assay, activation | activation, % at 4.98 µM | 740 tested, 4% active | AID 1563; in the data active = activation above about 21%;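 also: 0% = vehicle wells and 100% = reference agonist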
S1P4 antag conf: human S1P4 antagonism, confirmation; shares compounds with S1P4 antag; S1P4-expressing cell line, antagonist mode, reporter read-out; inhibition, % at 4.98 µM; 520 tested, 71% active; AID 1524; in the data active = inhibition above about 30%
S1P1 antagonist: counter-screen for S1P4 antagonists: antagonists of human S1P1; shares compounds with S1P4 antag; cell-based S1P1 antagonist counterscreen, inhibition; inhibition, % at 4.98 µM; 520 tested, 37% active; AID 1564; in the data active = inhibition above about 40%;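 also: receptor stimulated with S1P near its EC80; 0% = agonist stimulated wells and 100% = vehicle only wells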
An asterisk follows results filed as active; x = no result shown.

SMILES | NPY-Y2 antag | NPY1 pot ag | S1P4 antag | S1P4 agonist | NPY Y1 blocker | NPY-Y2 PAM-ag | S1P4 ag conf | S1P1 agonist | others
CC(C)(C)n1cc(S(=O)(=O)c2ccccc2)[nH]c1=O | x | -2 | 7 | 0 | 3 | 41* | x | x | NPY-Y2 confirm=-1;NPY-Y1 potentiator=2;NPY-Y1 agonist 2=-2;CNGC inhibitor=0;NPY-Y2 ag 2=9
CC(=O)N=c1c(C#N)cc2c(=O)n3ccccc3nc2n1CCCOC(C)C | x | -3 | -22 | 16* | x | 8 | 4 | 1
CCc1nc(N[C@H](C(=O)O)C(C)C)c2oc3ccccc3c2n1 | x | -49 | 11 | 0 | x | -22 | x | x
CC(C)N1CCN(Cc2ccsc2)CC1CCO (configuration not stated) | x | 0 | 8 | 1 | 2 | -13 | x | x
COc1ccc(NCC(=O)N/N=C2\CCCC(C)C2)cc1 (configuration not stated) | 1 | 5 | -3 | 23* | 6 | -5 | -2 | -4
COc1ccc(NC(=O)C(=O)NCCO)cc1Cl | 0 | -4 | -17 | -1 | -1 | 3 | x | x
O=C(COc1ccccc1)NCc1cccs1 | 0 | 27 | -1 | 14* | 2 | -5 | -3 | -4
CC(C)OCC1CC(CC(=O)Nc2ccc([N+](=O)[O-])cc2)C(=O)O1 (configuration not stated) | x | 4 | -17 | 2 | 5 | -3 | x | x
O=c1c2ccccc2nc(/C=C/c2cccc([N+](=O)[O-])c2)n1CCO | 2 | -20 | -16 | 1 | -6 | 5 | x | x
C=CCn1c(=N)c(C(=O)NCCCOC)cc2c(=O)n3cc(C)ccc3nc21 | 4 | -20 | -7 | 12* | -4 | 4 | 0 | 0
COCCSc1ccccc1C(=O)N1CCN(Cc2ccccc2)CC1 | x | 0 | -10 | 13* | 0 | 3 | -2 | -7
CCN(c1ccccc1)S(=O)(=O)c1cc([N+](=O)[O-])ccc1N | x | 7 | -8 | 17* | 4 | -2 | 19* | -5
O=C(COc1ccc(/C=N/NS(=O)(=O)c2ccccc2)cc1)NCc1ccccc1 | 1 | 0 | 0 | -1 | -3 | -3 | x | x
Clc1ccc(C2=NN(c3ccccc3)C(c3ccco3)C2)cc1 (configuration not stated) | x | 3 | -20 | 20* | x | 13 | 14* | 30*
O=C(O)C1CC=CCC1C(=O)Nc1cccc(Cl)c1 (configuration not stated) | 6 | -18 | -5 | 1 | 1 | -4 | x | x
O=C(O)/C=C/C(=O)Nc1ccc(Cc2ccc(NC(=O)/C=C/C(=O)O)cc2)cc1 | x | 8 | 12 | -2 | x | -10 | x | x
COc1ccc(-c2nc3cnccn3c2Nc2ccc(C)cc2)cc1 | 10 | -15 | 9 | -1 | 12 | 29* | x | x | NPY-Y2 confirm=47*;NPY-Y1 potentiator=43;NPY-Y1 agonist 2=29*;CNGC inhibitor=27*;NPY-Y2 ag 2=52*
COC(=O)c1ccccc1NC(=O)CN1CCC(NC(=O)c2ccc(C)cc2)CC1 | 3 | -15 | 0 | 0 | -1 | -1 | x | x
O=C(NCc1ccco1)NC1CCCCC1 | 4 | -6 | -14 | 1 | 6 | -1 | x | x
FC(F)(F)c1cccc(NC(=S)NNC(=S)Nc2cccc(C(F)(F)F)c2)c1 | x | 34 | -11 | 1 | x | 54* | x | x | NPY-Y2 confirm=32;NPY-Y1 potentiator=40;NPY-Y1 agonist 2=46*;CNGC inhibitor=44*;NPY-Y2 ag 2=33*
O=C(COC(=O)C1(c2ccc(Cl)cc2)CCCC1)Nc1ncc(C(F)(F)F)cc1Cl | 5 | -25 | -1 | 29* | 5 | 8 | -1 | 0
COc1cc(CC(=O)Nc2cccc(SC)c2)cc(OC)c1OC | x | 12 | -11 | 45* | 15 | 5 | -1 | -3
COc1ccc(C2=NOC(C(=O)NC(C)(C)C)C2)cc1 (configuration not stated) | -1 | 13 | -16 | 23* | 0 | -32 | -2 | -9
CN(/C=C/C(=C\C=[N+](C)c1ccccc1)OCCCS(=O)(=O)[O-])c1ccccc1 | x | 17 | 9 | 0 | 1 | -2 | x | x
NC(=O)C1=NOC(CNc2ncc(C(F)(F)F)cc2Cl)C1 (configuration not stated) | -1 | 0 | -9 | 0 | -8 | 8 | x | x
SMILES | NPY-Y2 antag | NPY1 pot ag | S1P4 antag | S1P4 agonist | NPY Y1 blocker | NPY-Y2 PAM-ag | S1P4 ag conf | S1P1 agonist | others
CCNS(=O)(=O)c1ccc(NC(=O)c2ccc(Cn3cc(Br)cn3)o2)cc1 | 0 | -2 | -24 | 0 | -1 | 7 | x | x
Cn1c2c(c(=O)n(C)c1=O)C(C(F)(F)F)(C(F)(F)F)N=C(c1ccc(Cl)cc1)N2 | 7 | 33 | 51* | 1 | 8 | 49* | x | x | NPY-Y2 confirm=4;NPY-Y1 potentiator=-23;NPY-Y1 agonist 2=-24;CNGC inhibitor=-6;NPY-Y2 ag 2=-5;S1P4 antag conf=21;S1P1 antagonist=-19
O=C(N/N=C/c1cccc2cccnc12)c1ccccc1O | x | 36 | 32* | -2 | x | 38* | x | x | NPY-Y2 confirm=22;NPY-Y1 potentiator=26;NPY-Y1 agonist 2=15;CNGC inhibitor=6;NPY-Y2 ag 2=12*;S1P4 antag conf=101*;S1P1 antagonist=79*
CCCCCC(=O)Nc1ccc(Cl)cn1 | 2 | -12 | -9 | 15* | 1 | -3 | -1 | -4
O=C(COC(=O)C1CC(=O)N(Cc2ccccc2)C1)Nc1ccc(Cl)cc1F (configuration not stated) | x | -3 | -8 | -1 | -1 | 3 | x | x
C/C(=N\NC(=O)c1ccc(OC2OCCOC2Oc2ccc(C(=O)N/N=C(\C)c3ccncc3)cc2)cc1)c1ccncc1 (configuration not stated) | x | 9 | 3 | 0 | x | 5 | x | x
CCOC(=O)c1sc(NC(=S)NC(=O)c2ccco2)nc1C | 2 | 10 | -1 | 34* | 2 | 11 | -3 | -2
